# Screening results (PubChem BioAssay)
# HSV replic up – HSV replication enhancement. AID 1956. maximum fold increase. actives 0.005% (n = 220,000). HSV replication augmentation in cells, fold increase; in the data active = maximum fold increase above about 1.5; inconclusive = no clear call, values can overlap the other calls; tested in PC3 cells
# MT stabilize HCS – microtubule stabilizers in HeLa cells; actives 0.83% (n = 200,000); % tubulin-high responders, % at 10 µM; HeLa tubulin immunostaining HCS, 24 h; share of cells brighter than vehicle mean+2SD;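 active = plate Z-score above 3 for both tubulin-high and condensed-nucleus cell shares, with cell loss under 80%, at 10 µM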;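 also: anti alpha tubulin signal scored within the nucleus-defined area of each cell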
# Furin inh – blocks human furin protease activity; actives 0.061% (n = 220,000); purified furin, fluorogenic substrate cleavage; AID 463115; inhibition, % at 20 µM or 30 µM; in the data active = inhibition above about 25%
# Target sequence (P09958 108-714 limits assumed): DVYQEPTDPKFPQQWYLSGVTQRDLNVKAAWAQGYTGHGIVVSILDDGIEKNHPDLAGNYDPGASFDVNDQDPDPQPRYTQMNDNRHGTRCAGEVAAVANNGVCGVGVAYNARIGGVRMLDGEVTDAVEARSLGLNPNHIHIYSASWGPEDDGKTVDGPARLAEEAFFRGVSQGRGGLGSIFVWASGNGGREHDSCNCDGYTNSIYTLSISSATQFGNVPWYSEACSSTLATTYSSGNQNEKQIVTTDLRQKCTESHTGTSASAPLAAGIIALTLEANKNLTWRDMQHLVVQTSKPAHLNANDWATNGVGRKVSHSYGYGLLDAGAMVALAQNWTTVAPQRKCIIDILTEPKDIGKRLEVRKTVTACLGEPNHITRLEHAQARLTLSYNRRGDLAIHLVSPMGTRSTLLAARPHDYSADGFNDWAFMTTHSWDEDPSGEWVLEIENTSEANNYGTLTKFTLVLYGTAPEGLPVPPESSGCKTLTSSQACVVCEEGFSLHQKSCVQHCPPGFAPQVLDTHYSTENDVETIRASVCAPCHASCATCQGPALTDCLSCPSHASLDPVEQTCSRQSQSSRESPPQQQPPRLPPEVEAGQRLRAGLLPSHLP
# Insulin prom up – MIN6 insulin promoter up-regulation | z-score at 5 µM | AID 1625 | actives 0.3% (n = 190,000) | MIN6 insulin promoter-GFP reporter, high-content imaging; stronger effect = higher value;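 active = z-score above 3 at 5 µM with at least 500 cells counted in the well; inconclusive = wells under 500 cells, flagged as cytotoxic or low count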
# Autophagy mod – alters autophagy in cells | MEF GFP-LC3 puncta imaging; test concentration mostly 10 µM | AID 463193 | calls only at 10 µM (by protocol) | actives 0.98% (n = 190,000);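 active = percentage of spot-positive cells more than 3 SD above its plate mean, without a fluorescence outlier flag or 80% toxicity; inconclusive = no clear call, values can overlap the other calls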;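 also: spot-positive cell cutoff set from DMSO-treated cells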
# b-catenin transl – modulators of beta-catenin nuclear translocation. HeLa beta-catenin nuclear translocation, immunofluorescence imaging. nuclear translocation activity, % at 5 µM. actives 0.3% (n = 190,000). AID 1665;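 active = nuclear translocation activity above 50% at 5 µM, with a well cell count of 50 or more; inconclusive = wells under 50 cells across six images, flagged as toxic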;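 also: per-cell ratio of nuclear to cytoplasmic median beta-catenin stain intensity; plate controls were DMSO negative control for no effect and GSK-3 inhibitor IX positive control for full effect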
#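 Signal – beta-catenin immunofluorescence imaging with DAPI · Test system – human HeLa cell line · Dosing – 5 µM primary single dose, 0.1% DMSO, 0.02–20 µM confirmation series · Measure – % activation, nuclear-to-cytoplasmic median beta-catenin signal ratio per cell · Incubation – 24 h compound exposure at 37°C, 5% CO2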
# Numbers without * were called inactive; i = inactive; ? = inconclusive; . = no result given; + = active, no number. An excerpt weighted towards active compounds, which were near 1.9% of everything screened.
SMILES,HSV replic up,MT stabilize HCS,Furin inh,Insulin prom up,Autophagy mod,b-catenin transl
Cc1ccc(NC2=CC(=O)CC(c3ccccc3)C2)cc1 (centres undefined),i,19.8*,0.8,0.21,i,9.7
CCOC(=O)C1=c2/c(=C/c3ccccc3OC)c(N)c(C#N)n2C(=O)C(c2ccccc2OC)S1 (centres undefined),.,2.4,-12.3,-0.68,+,.
CCOC(=O)c1ccc(NCCOC)c([N+](=O)[O-])c1,i,2.8,-17.4,-1.76,+,-2.3
Cc1c(C=O)c2ccccn2c1C(=O)c1cccc([N+](=O)[O-])c1,i,4.0,-18.0,-0.25,i,2.0
CCOc1ccc(-n2c(=O)c3sccc3n(CC(=O)NCCc3ccc(OC)c(OC)c3)c2=O)cc1,i,2.5,-37.7,-0.12,i,.
CCOC(=O)/C(C#N)=C\c1ccc(O)c(OC)c1,i,2.0,-5.4,-0.76,i,-1.8
COc1ccc(CN2C(=O)C3C4C=CC(C4)C3C2=O)cc1 (centres undefined),i,3.4,-16.2,0.62,i,2.4
OCC1CCN(Cc2cn(Cc3ccccc3)nc2-c2cc3ccccc3o2)CC1,i,2.9,-22.1,-1.59,i,-1.7
O=S(=O)(c1ccc(Cl)cc1)N1c2ccccc2Oc2nc3ccccc3nc21,.,24.5*,-19.1,.,i,5.1
CCOc1cccc2cc(C(=O)NCCC3=CCCCC3)c(=O)oc12,i,3.7,-21.3,-0.22,i,0.6
Cc1cc(C)c(OCC(=O)N(Cc2ccc(N(C)C)cc2)C2CCS(=O)(=O)C2)c(C)c1 (centres undefined),i,.,-14.2,-0.32,.,-0.4
COc1ccc(S(=O)(=O)Nc2cc3c4c(oc3c3ccccc23)CC(C)(C)CC4=O)cc1,i,20.0*,-31.8,-0.36,i,1.0
CCOC(=O)C1=C(Cc2ccc(OC)cc2)C(=O)c2ccccc2C1=O,.,44.7*,-11.6,1.23,i,2.2
COc1ccc(NS(=O)(=O)c2csc(C(=O)Nc3ccccc3)c2)cc1,i,1.6,-17.6,.,i,2.4
O=C1CCC(C(=O)NCCCn2ccnc2)N1 (centres undefined),i,5.3,-4.2,0.65,+,-1.3
COC(=O)c1ccc(CSc2nc(-c3ccc(OC)cc3)nc3c2c(=O)n(C)c(=O)n3C)o1,.,4.2,-17.8,.,+,.
O=C(c1ccccc1)c1ccccc1NC(=O)C1CCCN1Cc1ccccc1 (centres undefined),i,.,-26.2,-0.2,.,-0.6
COc1ccc(NC(=S)NC(NC(=O)c2cccc(C)c2)C(Cl)(Cl)Cl)c([N+](=O)[O-])c1 (centres undefined),i,2.5,-4.7,.,+,-1.2
CCOC(=O)C1=C(Cc2ccc(C)cc2)C(=O)c2ccccc2C1=O,?,1.3,-20.1,1.78,i,.
CCn1cc(/C=N/NC(=O)c2cc3c(ccc4ccccc43)o2)c2ccccc21,i,41.2*,-13.1,-0.49,i,-1.6
C=CCn1c(SCc2nc3sc(C(=O)O)c(C)c3c(=O)[nH]2)nnc1-c1ccccc1,i,2.6,0.2,0.47,+,-2.3
Cn1c(CNC(=O)OC(C)(C)C)nnc1SCc1c(Cl)cccc1Cl,i,.,-0.2,0.25,.,-0.1
O=C(Nc1ccc(S(=O)(=O)N2CCCC2)cc1)c1ccc2c(=O)n3c(nc2c1)CCCCC3,i,2.3,-24.0,-0.06,i,-2.4
Cc1onc(-c2ccccc2)c1C(=O)Nc1nc2c(s1)CCCC2,i,18.5*,-18.4,.,i,-0.5
CCOC(=O)C(CC)Sc1nc2c(c(=O)[nH]c(=O)n2C)n1C/C=C(/C)Cl (centres undefined),i,1.6,27.9*,0.63,i,.
SMILES,HSV replic up,MT stabilize HCS,Furin inh,Insulin prom up,Autophagy mod,b-catenin transl
Cc1nc2ccc(NC(=O)c3cncc(Br)c3)cc2s1,i,.,-17.1,0.04,.,-1.5
O=C(c1cc2cc([N+](=O)[O-])ccc2oc1=O)n1cccn1,i,6.9,-22.6,0.36,i,4.3
Cc1ccc(C(=O)NC2CCCc3ccccc32)o1 (centres undefined),i,1.7,25.3*,-0.38,i,.
O=C1OCC(CO)(CO)N=C1NNc1ccc(Cl)c(Cl)c1,i,4.2,5.3,-0.47,i,1.6
COC(=O)c1[nH]c2cccc(Cl)c2c1NC(=O)CN(C)C1CCCCC1,i,2.1,-40.7,3.5*,i,0.5
CCCNC(=O)C/C(C)=N/NC(=O)COc1ccc(C)cc1Br,i,4.3,-11.8,1.93,i,4.6
Cc1cc(C)cc(NS(=O)(=O)c2cnc(Cl)c(Cl)c2)c1,i,2.7,-11.6,0.18,i,-3.9
Cc1ccccc1C(=O)N1CCC(C(N)=O)CC1,i,1.9,-5.0,1.01,i,-1.0
Cc1nc(N2CCCCC2)sc1C(=O)c1ccc(Cl)c([N+](=O)[O-])c1,i,2.9,-21.8,0.62,i,-1.0
CC(=O)CCc1ccc(OCCCCN2CCC(Cc3ccccc3)CC2)cc1,i,3.5,-22.3,-0.67,+,-0.3
CC1(C)CC(=O)C(C=Nc2ccncc2)=C(O)C1,i,2.8,-8.3,.,i,.
COC(=O)c1cc2occc2n1Cc1c(F)cccc1Cl,i,6.1,-4.0,3.08*,i,0.9
CCCS(=O)(=O)N1CCC(C(=O)N2CCOCC2)CC1,i,2.7,4.8,4.02*,i,-0.3
CCOc1ccc(NS(=O)(=O)c2cnc(Cl)c(Cl)c2)cc1,i,15.9*,-14.9,0.43,i,3.5
COc1ccc(S(=O)(=O)N2c3cc(Cl)ccc3Oc3nc4ccccc4nc32)cc1,i,12.6,-10.9,-0.85,+,-0.9
COc1ccc(/C=N/Nc2cc(N3CCCC3)nc(N3CCCC3)n2)cc1,i,1.9,-11.8,-0.9,+,-0.2
CCOc1ccc(N=C2NC(=O)S/C2=C\c2ccc(N(C)C)cc2)cc1,.,16.6,-11.4,2.02,+,-1.1
Cc1ccc(CNc2ccc3c(c2)OCO3)cc1,?,4.5,-6.0,.,+,2.1
COc1ccccc1NC(=O)c1oc2ccccc2c1NC(=O)c1cc(OC)c(OC)c(OC)c1,.,36.4*,-18.1,.,+,.
Cn1c(N)c(C(=O)COC(=O)c2ccc(Cl)c(S(=O)(=O)N3CCCC3)c2)c(=O)n(C)c1=O,i,.,-27.5,0.54,.,-0.3
CCOc1ccc(C(CC(=O)O)NC(=O)COc2ccccc2OC)cc1OC (centres undefined),i,2.1,-19.0,-0.22,i,-0.2
CC(=O)N1CCc2c(sc(NC(=O)c3ccc(S(=O)(=O)N(C)C)cc3)c2C#N)C1,i,4.6,-13.4,.,.,.
CN(NC(=O)c1cccc(Cl)c1)c1nc(-c2ccccc2)nnc1C(F)(F)F,i,39.5*,-22.0,-0.12,i,0.2
C/C(=N\NS(=O)(=O)c1ccc([N+](=O)[O-])cc1)c1ccc(NC(=O)c2ccco2)cc1,i,4.5,-14.9,-0.06,i,-1.5
CC/C(=N/Nc1ccccc1)c1cnnc(-c2ccccc2)n1,i,4.7,-8.8,0.53,+,1.7
